Fewer inactive variants are shown than the library holds.
B1: tRNA (parent)
chain: GUUCCGUUGGCGUAAUGGUAACGCGUCUCCCUCCUAAGGAGAAGACUGCGGGUUCGAGUCCCGUACGGAACG

Variants of: B1
Experiment: yeast fitness relative to wild type (ratio to wild type); higher = fitter; tRNA-Arg(CCU), competitive growth, 37 C, YPD
Outline: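 For this measurement, the tRNA-Arg(CCU) gene was varied by chemical synthesis at a 3% per-site mutation rate across 69 sites, and each variant was placed at the native genomic locus in Saccharomyces cerevisiae. The pooled strains went through a 24-hour competition in YPD at 37°C in six parallel replicates, with amplicons from start and end populations read by 100-nucleotide paired-end sequencing. Darwinian fitness relative to wild type followed from the change in each genotype's frequency. Genotypes needed ≥ 100 starting reads, and estimates < 0.5 were set to 0.5.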

Variant	yeast fitness
A57U G63C U64A A70U	0.646
C61U A65G	1.07
U59C C61U	0.839
C61U U64A	0.606
C61U U64C	0.902
G58C C61U	0.887
C60A C62G A70C	≤ 0.5
A57G C62U G67A	≤ 0.5
C62A A65C	0.766
C61U C66U	0.929
C61U C66G	0.706
C62G G68C A70G	≤ 0.5
C60A C61A G63A	0.605
G58A C60U	0.688
G58A A65U	1.04
C60A C61U G63C C66U	≤ 0.5
C60G A69U	0.655
C61G C62G A70C	0.512
G58A A69G	1.15
G58A A69C	0.955
C60A A69U	0.746
C60A A69C	0.752
C60A U64C	0.718
G58C A69G	0.961

Variant	yeast fitness
C60G G63A G67A	≤ 0.5
G58C C60A A65C	≤ 0.5
U59A C62G G67A	≤ 0.5
C61A G63C	0.618
C62A A70G	0.674
G58A C60U A70G	0.702
G58C G63C	0.702
C62G A70C	0.679
C60U C66U	0.711
G58C C66G	0.711
G58C C66A	0.717
A57U G58A A65U	0.621
A57G A70C	0.859
C61U G63C	0.565
A57G U59A U64G	≤ 0.5
U59C A70U	1.01
U59C A70C	0.897
C61U A70U	1.04
A57G U59G	0.941
A57G U59C	0.864
A57U A65U G67A G68C	≤ 0.5
C60A C66U G68C	≤ 0.5
C61G A65G	0.713
C61G A65C	0.658

Variant	yeast fitness
U59A C66U	0.815
U59A C66G	0.669
A57U C61U	0.642
C62G A69G	0.819
C62G A69U	0.839
U59C C60U	0.704
A57U C66U	0.583
U59A C60G	0.655
C60U G67A	0.721
A57C G68U	0.696
A57C G68A	0.701
C60G G68C	0.603
A57U G67C	0.817
C60G C66U	0.599
C60G C66A	0.541
G58C U59C A69U	0.679
A57C U64C	0.564
G58A G67A	0.851
G58A A65C G67A	0.643
C62U A69U	0.955
C61G A65G C66U A69G	0.646
G58C C61U C66U	0.621
G58U C66A A70C	0.665
A57U A65C A69C	≤ 0.5

Variant	yeast fitness
A57U A65U G68C	≤ 0.5
A57G C62U	0.781
A57G G58C	1.03
A57G G58A	1.01
G58A U59A	1.06
A57G A69C	0.799
A57G A69U	0.943
U59C A69U	1.02
C61A A70C	0.694
G58C U59C A70G	0.706
C62G C66A	≤ 0.5
C62G C66G	0.553
C61G G63C	0.532
C61A G67A	0.582
G58A C61A C62G	0.711
C62G G63C	0.588
C62U A65U G68C	0.602
U59G C62U	0.875
A57U C66U G68C A69U	≤ 0.5
C60A A65G	0.573
A57U C62A U64A	≤ 0.5
G58A C61G	0.668
C60U U64C	0.833
C61A C66G	0.572

Variant	yeast fitness
C60A A65U A70U	0.53
C61G C62G	0.741
C61G C62A	0.503
C61U G67U	0.86
C61U G67A	0.649
G58A G68A	0.899
U59A A65G	1.11
A57U G58C	0.636
C62U A65U	0.93
A57U U59C	0.569
U59A A69U	0.817
C62A A65U A70U	0.531
C61U G68A A70G	0.648
C61U A69G A70C	0.923
C60G C61A A69G	0.586
A57C C62U G68C	0.539
C60U A70G	0.786
U59G A65G	0.965
U59G A65U	0.917
A57U A65U G68C A69G	≤ 0.5
C61G C66U	0.635
C60U C61G G67A	≤ 0.5
A57G G67A	0.878
A57G G67U	0.869

Variant	yeast fitness
G58C C62U	0.893
U59C C61A C66A	≤ 0.5
G58U A65G G67A	≤ 0.5
A57U U59G C66U	≤ 0.5
G58A C66U	0.981
G58A C62G	1.14
A57G A65G A69C	0.7
U59C C62U	0.814
U59G G67A	0.796
A57C U59C	0.613
C61A A69G	0.584
C60A A70G	0.531
C60A A70C	0.621
C62G U64A	0.695
C62G U64C	0.97
A57U A70C	0.7
U59A G68A	0.791
U59A G68U	0.769
C60A C66U	0.608
C60A C66G	0.773
C61G A70G	0.685
C61G A70U	0.772
A57G C60A C66G	0.558
A57U A65U	0.618

Variant	yeast fitness
C60G C66G A69G	0.593
G58A C62U G63A	0.621
U59A C62U	0.922
C62U A69G A70U	0.648
C62A A69G A70G	0.614
C60U C62G	0.688
C60U C62A	≤ 0.5
C62G A65U A69U	0.535
A57U U64A	0.678
U59C A65C	0.837
C61U A65G G68A	0.705
G58A C60U C62A	0.552
U59A G67A	0.799
A57G A65C	0.919
C61U A69U	1.02
A57G C61A	0.688
A57C G63C	0.601
A57U C62U C66U	0.613
G58C C60U C66G	≤ 0.5
U59A U64G	0.52
C62G A65G A70U	≤ 0.5
C61A C62U	0.795
C61A C62A	0.603
